Bioassay records from PubChem.
FN deposit inh: fibronectin deposition inhibition; AH1F fibroblasts, Alexa488-fibronectin deposition fluorescence, overnight; inhibition, % at 12.6 µM; 0.086% of 350,000 active; AID 743247;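 active = mean inhibition across replicates of 30% or more, regardless of how many single replicates reach that level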;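 note: positive control wells lacked labelled fibronectin entirely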
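Schedule: 1 h cell adhesion before compound, then overnight fibronectin incubation; test system: AH1F fibroblast monolayer depositing Alexa488-labelled fibronectin into matrix; quantity: 10000 AH1F cells per well; probe or stimulus: fluorescent fibronectin at 24 nM final; signal: fluorescence, ex 485 nm, em 525 nm; evaluation: percent inhibition as loss of matrix-bound fibronectin fluorescence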
HIV Env fusion: inhibitors of HIV Env-mediated cell fusion. HeLa-JRFL Env/CEM21 cell fusion, luciferase. AID 651610. inhibition, % at 12.3 µM. 1.1% of 360,000 active;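 active = mean replicate inhibition score of at least 50 and every replicate individually at or above 50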;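 note: 0% = plate neutral controls and 100% = maraviroc near 300 nM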
PGC1a acetyl inh: PGC1a acetylation modulation, inhibitor mode. U2OS PGC1a acetylation, AlphaScreen anti-acetyl-lysine; with virally co-expressed GCN5 acetyltransferase. 0.17% of 350,000 active. AID 651687. inhibition, % at 15.6 µM;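 active = every replicate shows inhibition of at least 40%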;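 note: 0% = neutral control wells and 100% = positive control wells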
PglD DTNB: PglD (C. jejuni) enzyme inhibition. purified PglD enzyme, DTNB colorimetric CoA detection. inhibition, % at 12.5 µM. 0.098% of 360,000 active. AID 602405; in the data active = inhibition above about 16%, passing the limit was not always enough
DENV2 CPE rescue: inhibitors of DENV2 cytopathic effect. DENV2-infected cells, cytopathic effect rescue, plate reader. 1.7% of 350,000 active. CPE inhibition, % at 9.99 µM; in the data active = CPE inhibition above about 20%, passing the limit was not always enough; tested in BHK-21 cells;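 note: 0% = median of neutral control wells and 100% = median of positive control wells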
Ecoli rRNA inh: selective bacterial rRNA inhibition in E. coli. E. coli WT GFP vs humanized-ribosome RFP mutants, fluorescence, 24 h; active compounds read low; DMSO median 0, no signal -100. GFP signal change (wild-type ribosome), % (no concentration beside the values). 1.6% of 350,000 active. AID 720706;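 active = significant combined selectivity score with lowered wild-type GFP, culture density cut under 30%, mutant RFP and density less affected; inactive = any of these conditions unmet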
Numbers without * were called inactive; [ ] = dose if it differs, or a comment. Shown are actives, neighbours in structure and some others; about 3.5% of the full set was active somewhere.

For O=C(c1ccc(Cl)cc1)N1CCN(c2ccc(F)cc2)CC1 the results were FN deposit inh -7, HIV Env fusion -3, PGC1a acetyl inh -6 and PglD DTNB -4.
Screening C[C@@H]1CN([C@H](C)CO)C(=O)c2cccc(NC(=O)Nc3ccc(C(F)(F)F)cc3)c2O[C@H]1CN(C)Cc1ccc(Cl)c(Cl)c1 returned HIV Env fusion 38[16.7 µM], PGC1a acetyl inh 8, PglD DTNB -3, DENV2 CPE rescue 4 and Ecoli rRNA inh -3.
Screening O=C(O)CCCCCN1C(=O)/C(=C\c2cn(-c3ccccc3)nc2-c2cccs2)SC1=S returned FN deposit inh 2, HIV Env fusion 5, PGC1a acetyl inh -5, PglD DTNB -10, DENV2 CPE rescue 60* and Ecoli rRNA inh 8.
For CC(C)NC(=O)Nc1ccc2c(c1)CC(=O)N(C)C[C@@H](C)[C@H](CN(C)C(=O)NC(C)C)O2 the results were FN deposit inh 7 and Ecoli rRNA inh -2.
For COC(=O)[C@]1(Cc2ccccc2)N[C@H](CN(C)S(=O)(=O)c2ccc(-c3ccccc3)cc2)[C@@H]2C(=O)N(Cc3ccccc3)C(=O)[C@@H]21 the results were FN deposit inh 4, HIV Env fusion 59*, PGC1a acetyl inh 7, PglD DTNB 1, DENV2 CPE rescue 4 and Ecoli rRNA inh 3.
Oc1cccc(NC(=S)N=Nc2c(O)[nH]c3ccccc23)c1 was read as FN deposit inh -4, HIV Env fusion 7, PGC1a acetyl inh 10, PglD DTNB -14, DENV2 CPE rescue 13 and Ecoli rRNA inh -54*.
C[C@H]1CN([C@@H](C)CO)C(=O)c2cccc(NC(=O)Nc3cccc4ccccc34)c2O[C@@H]1CN(C)S(=O)(=O)c1ccc(F)cc1 was read as HIV Env fusion -10[16.7 µM], PGC1a acetyl inh 18, DENV2 CPE rescue 6 and Ecoli rRNA inh -1.
Screening COc1ccc2c3c(n(C)c2c1)[C@@H](CO)NCC31CN(C(C)=O)C1 returned PGC1a acetyl inh 1, DENV2 CPE rescue 0 and Ecoli rRNA inh 2.
Screening C[C@@H]1CCCCO[C@H](CN(C)S(=O)(=O)c2ccccc2)[C@@H](C)CN([C@H](C)CO)C(=O)c2cc(NC(=O)CCCN(C)C)ccc2O1 returned FN deposit inh -5, HIV Env fusion -6[16.7 µM], PGC1a acetyl inh -8, PglD DTNB 1, DENV2 CPE rescue 11 and Ecoli rRNA inh 3.
`CCN1[C@@H]2Cn3c(ccc(-c4ccccc4)c3=O)[C@H]1[C@@H](C(=O)NCc1ccccc1)[C@@H]2CO` gave PglD DTNB 2, DENV2 CPE rescue 2 and Ecoli rRNA inh 3.
`Cc1cccc(N(CC(=O)NC2CC2)S(=O)(=O)c2ccc(Cl)cc2)c1` gave FN deposit inh -1, HIV Env fusion -15, PglD DTNB -6, DENV2 CPE rescue 50* and Ecoli rRNA inh 5.
COc1ccc(S(=O)(=O)Nc2ccc3c(c2)C(=O)N([C@H](C)CO)C[C@H](C)[C@@H](CN(C)C)O3)cc1 was read as HIV Env fusion -10[16.7 µM], PGC1a acetyl inh 7, PglD DTNB -2, DENV2 CPE rescue 69* and Ecoli rRNA inh 1.
Cc1ccc(S(=O)(=O)N[C@@H]2C=C[C@@H](CC(=O)N3CCN(c4ccccc4)CC3)O[C@@H]2CO)cc1 was read as FN deposit inh -7, HIV Env fusion 13[16.7 µM], PGC1a acetyl inh 0, PglD DTNB -2, DENV2 CPE rescue 2 and Ecoli rRNA inh -2.
For COc1ccc(S(=O)(=O)Nc2ccc3c(c2)C(=O)N([C@H](C)CO)C[C@H](C)[C@H](CN(C)C(=O)Nc2ccc(C(F)(F)F)cc2)OCCCC[C@H](C)O3)cc1 the results were FN deposit inh -18, HIV Env fusion 17[16.7 µM], PGC1a acetyl inh 0, PglD DTNB 0, DENV2 CPE rescue 76* and Ecoli rRNA inh 5.
Screening Cc1ccc(CNC(=O)c2ccc(N3CCCC3=O)cc2)cc1 returned FN deposit inh 3, HIV Env fusion -77, PGC1a acetyl inh 2 and PglD DTNB 2.
CCN(CC)c1ccc(C(=O)N/N=C/c2ccccc2OC(F)F)cc1 was read as FN deposit inh 41*, HIV Env fusion 10 and DENV2 CPE rescue 1.
Screening CSc1nsc(SCc2ccc(F)cc2)n1 returned PGC1a acetyl inh 1 and PglD DTNB -4.
Screening COC(=O)c1ccc(NC(=O)C2CC3CCC2C3)cc1 (stereo not given) returned FN deposit inh -9, HIV Env fusion -34, PGC1a acetyl inh -13, PglD DTNB -3, DENV2 CPE rescue 47* and Ecoli rRNA inh -16.
Screening O=C(/C=C/c1ccccc1)c1ccc(NC2=NCCCS2)cc1 returned FN deposit inh -8, HIV Env fusion 6, PGC1a acetyl inh 21, PglD DTNB 0, DENV2 CPE rescue -2 and Ecoli rRNA inh -26*.
`O=C(c1cc(S(=O)(=O)N2CCN(c3ccccc3)CC2)ccc1Cl)N1CCCC(C(F)(F)F)C1` (stereo not given) gave FN deposit inh -6, PglD DTNB 2, DENV2 CPE rescue -9 and Ecoli rRNA inh 3.
`COc1ccc(NC(=O)N(C)C[C@@H]2Oc3ccc(NC(=O)CCCCCC(=O)Nc4ccccc4N)cc3C(=O)N([C@H](C)CO)C[C@@H]2C)cc1` gave PGC1a acetyl inh -3, DENV2 CPE rescue 53* and Ecoli rRNA inh 1.
Nc1nccc(N2CCCCC2)n1 was read as FN deposit inh 5, HIV Env fusion 7, PglD DTNB -1, DENV2 CPE rescue 11 and Ecoli rRNA inh 0.
Screening COc1ccccc1-c1cnc2c(c1)C(=O)N([C@@H](C)CO)C[C@H](C)[C@@H](CN(C)C(=O)c1ccncc1)O2 returned FN deposit inh -4, HIV Env fusion 2[16.7 µM], PGC1a acetyl inh 8, PglD DTNB 17, DENV2 CPE rescue -7 and Ecoli rRNA inh 3.
`O=C1C(=O)N(c2nccs2)C(c2ccccc2F)/C1=C(\O)c1ccc2c(c1)OCCO2` (stereo not given) gave FN deposit inh -1, HIV Env fusion 59*, PGC1a acetyl inh 9, PglD DTNB 3, DENV2 CPE rescue 6 and Ecoli rRNA inh -16.
Screening CC(C)C[C@H]1CNC(=O)C(=O)N1C[C@@H]1CCCN1C[C@H](CC(C)C)N1C[C@H](Cc2ccc(O)cc2)N(CCc2ccccc2)C(=O)C1=O returned FN deposit inh active, HIV Env fusion 39, DENV2 CPE rescue -5 and Ecoli rRNA inh -10.
For CCCCNC(=O)CCCCn1c(=S)[nH]c2c([nH]c3ccc(OC)cc32)c1=O the results were FN deposit inh 5, HIV Env fusion -11, PGC1a acetyl inh -27, DENV2 CPE rescue 6 and Ecoli rRNA inh -6.
